Assay outcomes (PubChem)
UPR XBP1 act: activators of adaptive XBP1 UPR arm, primary screen, cell-based, CHO-XBP1 luciferase reporter, luminescence, uHTS; activation, % at 20 µM; IRE1-XBP1 UPR activation; percent of tunicamycin response, DMSO as zero; 330,000 tested, 0.33% active;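 active = versus positive control, 20 µM dose yields 30% or more activation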;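 also: 100% = tunicamycin at 10 µg/mL and 0% = DMSO only wells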
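Material – CHO cell line with stable XBP1 luciferase reporter · Buffer or medium – F12 plus 10% FBS · Compound – single point, 20 µM final compound, 1% DMSO · Schedule – 16-18 h cell attachment at 37 °C, then 6 h compound exposure · Signal – Steady-Glo luminescence read · Benchmarks – high control tunicamycin 10 µg/mL final, low control DMSO vehicle only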
Mdm2 MdmX PPI: inhibitors of human Mdm2-MdmX association, primary screen, cell-based, luminescence, split luciferase, SaOS-2, uHTS | Protein Mdm4 (Homo sapiens) + E3 ubiquitin-protein ligase Mdm2 (Homo sapiens), … | AID 485346, 2010 | inhibition, % at 8 µM | SaOS-2 split-luciferase Mdm2/MdmX complementation | 330,000 tested, 3% active;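 active = inhibition of at least 50% at 8 µM in the primary screen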
Beta apoptosis: inhibitors of cytokine-induced beta cell apoptosis, primary screen, luminescence. protection from apoptosis, % (no concentration beside the values). AID 435005, 2010. INS-1E cytokine-induced death, ATP luminescence, 48 h; percent of positive-control rescue, neutral wells zero. 300,000 tested, 0.8% active;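 active = Every replicate reaches about 75%, or at least half do and their mean reaches it too, limit read from the data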;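 also: 0% = cytokine-treated negative control wells and 100% = positive control rescue; higher means more ATP so stronger rescue from cytokine killing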
CSC inhib: cancer stem cell viability inhibitors, primary screen, luminescence. cancer stem cell-like cells viability. inhibition, % at 7.5 µM. 300,000 tested, 1.1% active. AID 2717, 2010; in the data active = inhibition above about 75%; tested in HMLE shEcad cells
CHOP UPR activ: activators of apoptotic CHOP UPR arm, primary screen, cell-based, CHO-CHOP luciferase reporter, luminescence, uHTS | activation, % at 10 µM | UPR activation; percent of tunicamycin response over DMSO baseline | 330,000 tested, 0.34% active;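 active = at 10 µM dose, activation of 40% or more, normalized to positive control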;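 also: 100% = tunicamycin at 10 µg/mL and 0% = DMSO alone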
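Material: CHO-CHOP cells, stable luciferase reporter of PERK-eIF2a-CHOP signalling; quantity: 500 reporter cells seeded per well; buffer or medium: F12 medium containing 10% fetal bovine serum; compound: one dose, 10 µM in 0.5% DMSO; incubation: 6 h compound treatment, 37 °C; measured by: Steady-Glo luciferase luminescence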
SKKanGAS inh: S. pyogenes SKKanGAS growth inhibitors in kanamycin, primary screen, streptokinase expression inhibitor project, SKKanGAS strain, BacTiter-Glo luminescence; 6 h; inhibition, % at 7.5 µM; 300,000 tested, 1.3% active; AID 1662, 2009;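 active = mean replicate score, as percent of positive control median, at least 50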;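 also: strain carries kanamycin resistance gene driven by streptokinase promoter and grows in 40 µg/ml kanamycin; loss of luminescence reflects streptokinase promoter inhibition or plain growth inhibition; 0% = median of DMSO wells and 100% = positive control at its reference dose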
Mdm2 MdmX conf: Mdm2-MdmX complex disruptors, retested hits, confirmation, luminescence, single concentration | shares compounds with Mdm2 MdmX PPI | AID 489028, 2010 | Mdm2-MdmX binding, luminescent assay | inhibition, % at 8 µM | 10,000 tested, 55% active; in the data active = inhibition above about 40%
Full FLuc ctr: full-length luciferase signal inhibition, confirmation, counter-screen for Mdm2/MdmX interaction inhibitor project, cell-based, single concentration, SaOS-2; shares compounds with Mdm2 MdmX PPI; inhibition, % at 8 µM; 6,200 tested, 77% active; SaOS-2 full-length luciferase counterscreen, luminescence;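 active = mean inhibition at 8 µM reaching about 37%, which flags the compound as non-specific, limit read from the data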;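 also: p53-null SaOS-2 cells with luciferase driven by a doxycycline-inducible promoter; compound on cells about two nights before reading with doxycycline added after day one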
The depositor's hits bear a star; ? = inconclusive; . = not tested or not shown. Shown are actives, neighbours in structure and some others; about 4.8% of the full set was active somewhere.

SMILES | UPR XBP1 act | Mdm2 MdmX PPI | Beta apoptosis | CSC inhib | CHOP UPR activ | SKKanGAS inh | Mdm2 MdmX conf | Full FLuc ctr
Cc1nc(-c2cccc(NS(=O)(=O)c3ccccc3)c2)cs1 | 1 | 23 | -7 | -13 | 1 | 9 | . | .
O=C(Oc1ccccc1C(=O)Oc1ccccc1)c1cccnc1 | 3 | 52* | 4 | -9 | -1 | 3 | 4 | .
COc1cc(CNCCc2ccc(S(N)(=O)=O)cc2)ccc1OCc1ccc(Cl)cc1 | 1 | 54* | 23 | 29 | 2 | -3 | 40* | 69*
CCCn1c2ccccc2c2cnn(CC(=O)N3CCN(C4CCCCC4)CC3)c(=O)c21 | 0 | 55* | 1 | 1 | 1 | -4 | 30 | .
NC(=O)c1c(NC(=O)C(=O)N2CCOCC2)sc2c1CCCC2 | -3 | 24 | -10 | -12 | 0 | 1 | . | .
Cc1ccc(C(=O)NCCNC(=O)c2cccnc2)cc1 | 5 | 4 | -6 | -3 | -1 | -3 | . | .
C[C@H](N)c1nnc(SCc2c(Cl)cccc2Cl)o1 | -3 | 0 | -1 | 4 | 0 | -3 | . | .
Cc1ccc2nc(N(CCN3CCOCC3)C(=O)CCS(=O)(=O)c3ccccc3)sc2c1 | -3 | 19 | . | -19 | 5 | -4 | . | .
Cc1ccc(-c2nnn(CC(=O)N(CC(=O)NC3CCCCC3)c3ccc(F)c(Cl)c3)n2)o1 | 17 | 47 | 7 | -7 | 0 | -7 | . | .
Cc1nc2ccccc2n1CCOc1ccccc1 | -1 | -35 | 0 | 12 | -2 | 2 | . | .
CC(c1nnc(SCC(=O)c2c(N)n(C3CC3)c(=O)[nH]c2=O)n1-c1ccc(F)cc1)N(C)C (stereo unspecified) | -3 | 20 | -1 | . | -2 | . | . | .
CCOC(=O)CSc1nc2cc(C(=O)NCc3ccco3)ccc2c(=O)n1-c1ccc(F)cc1 | -1 | 71* | . | 0 | -2 | 1 | 13 | 83*
COc1cc(CC(=O)N(C)CC(=O)Nc2ccc(Cl)c(C(F)(F)F)c2)cc(OC)c1OC | -2 | 18 | -3 | -1 | 1 | -1 | . | .
COc1ccc(C(=O)CCC(=O)N2CCN(c3ccc([N+](=O)[O-])cc3)CC2)cc1 | -1 | -5 | 4 | 0 | 2 | -2 | . | .
CCS(=O)(=O)N1Cc2ccccc2CC1C(=O)Nc1nc2ccccc2[nH]1 (stereo unspecified) | -1 | -41 | 6 | -5 | 3 | 5 | . | .
COc1ccc(-c2cc3c(=O)n(CC(=O)Nc4ccc(C(C)=O)cc4)ncn3n2)cc1 | -3 | 58* | 4 | -5 | 5 | 3 | 34 | 105*
COc1ccccc1CNS(=O)(=O)c1ccc(-c2cnc(C3CC3)o2)cc1 | -1 | 54* | 19 | 65 | 0 | -3 | 55* | 66*
COCCNC(=O)C(=O)NCC1OCCN1S(=O)(=O)c1ccc(F)cc1 (stereo unspecified) | -2 | 7 | -8 | 1 | 3 | 5 | . | .
CC(=O)Nc1cc(-c2nn(C)c(=O)c3ccccc23)ccc1N1CCOCC1 | 2 | 16 | -2 | -14 | 3 | 5 | . | .
Cc1ccccc1OCC(O)CN(Cc1ccccc1O)C1CCCCC1 (stereo unspecified) | -4 | -8 | 16 | 7 | 1 | 1 | . | .
COc1ccc(C2c3ccc(O)cc3Oc3ncn(Cc4ccccc4)c(=N)c32)cc1OC (stereo unspecified) | 1 | 18 | 9 | -4 | 0 | 0 | . | .
COc1cccc(-c2nc(CS(=O)(=O)CC(=O)NCCN3CCOCC3)c(C)o2)c1 | -1 | -5 | -3 | -8 | -2 | -5 | . | .
CN(C)CCn1c(=O)n(Cc2ccccc2)c(=O)c2c3c(sc21)CCCCC3 | -3 | -3 | 8 | -7 | 0 | 5 | . | .
COc1ccc2nc(N=Nc3ccc(O)c4ccccc34)sc2c1 | -1 | 66* | ? | 92* | -1 | -9 | 78* | 35
COc1cccc(S(=O)(=O)Nc2ccc(C(=O)Nc3ccncc3)cc2)c1 | -2 | -2 | 2 | 63 | -1 | -3 | . | .
SMILES | UPR XBP1 act | Mdm2 MdmX PPI | Beta apoptosis | CSC inhib | CHOP UPR activ | SKKanGAS inh | Mdm2 MdmX conf | Full FLuc ctr
O=C(Nc1ccc(OCC(F)(F)C(F)F)c(C(F)(F)F)c1)c1ccccc1O | 6 | 94* | 122* | 1 | 16 | 81* | 92* | 28
Cc1ccc(C)c(NC(=O)CN(C)C(=O)c2ccc(-c3cccc(C(F)(F)F)c3)o2)c1 | -3 | 26 | -1 | -5 | 1 | 5 | . | .
COc1cccc(NC(=O)c2nnn(CC(=O)Nc3cc(C)cc(C)c3)c2N)c1 | 5 | 74* | . | -4 | 4 | 9 | 4 | .
COc1cc(/C=C/C(=O)N2CCCC2)cc(OC)c1OC | -7 | 17 | -1 | 1 | -2 | -1 | . | .
COc1ccc(-c2oc3ncn(CCN4CCOCC4)c(=N)c3c2-c2ccc(OC)cc2)cc1 | 2 | 57* | 48 | 43 | 4 | 2 | 38 | 49*
Cc1cccc(N(Cc2ccccc2)C(=O)C2CCN(C(=O)c3ccccc3C)CC2)c1 | -1 | -5 | -2 | -11 | 2 | . | . | .
C[C@@H]1CC=C[C@@H]2[C@H]1C(=O)N(Cc1ccccc1)[C@H]2c1cccc(C#Cc2ccccc2)c1 | 0 | 36 | . | . | 4 | . | . | .
Cc1ccc(-c2nnc(Sc3nc4ccccc4o3)c3ccccc23)cc1 | 0 | 53* | 2 | ? | 5 | 6 | -8 | .
CCOC(=O)c1sc(NC(=O)Nc2cccc(Cl)c2)cc1C | 6 | 78* | 101* | -5 | 23 | 95* | 71* | 34
Cc1cccc(C(=O)OC2CCN(C)CC2)c1 | 1 | 22 | -2 | 47 | -1 | 5 | . | .
Cc1ccc(-c2cc(-c3ccc4c(c3)OCO4)c(C#N)c(N)n2)o1 | -1 | 57* | -7 | 2 | 0 | 13 | 27 | .
COc1cc2cc(CN(CCc3ccccc3C)C(=S)NCCCN(C)C)c(=O)[nH]c2cc1OC | -3 | 55* | 1 | 3 | -2 | 6 | 22 | .
N/C(=N\OC(=O)c1ccc(=O)n(Cc2ccccc2)c1)c1ccccn1 | 4 | 21 | -6 | -9 | 5 | -25 | . | .
CCN1CCN(C(=S)Nc2ccc3nc(N4CCN(CC)CC4)cc(C)c3c2)CC1 | -1 | 30 | -7 | -3 | 1 | -1 | . | .
CCOc1ccc(CNC(=O)Cn2nc(C)n3nc(-c4ccccc4)cc3c2=O)cc1 | -2 | 97* | -4 | -10 | -1 | 36 | 15 | .
